# MEKK3 PB1 HTS: modulators (inhibitors or enhancers) of MEK5 binding to human MEKK3 PB1 domain; Q99759; bead-based flow cytometry, Alexa488-MEK5 binding to MEKK3; actives lie on both sides; 0 = blocked by unlabeled MEK5, 100 = vehicle; binding response (% of control), % at 10 µM; 290,000 compounds, 1.4% hits;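 active means binding response more than 3 SD above or below the average of its plate-row segment, actives on both sides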;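 further: Alexa488 bead fluorescence after subtracting the streptavidin-only scavenger bead signal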
# Target sequence (Q99759 whole entry, looked up, the tested form may be a part): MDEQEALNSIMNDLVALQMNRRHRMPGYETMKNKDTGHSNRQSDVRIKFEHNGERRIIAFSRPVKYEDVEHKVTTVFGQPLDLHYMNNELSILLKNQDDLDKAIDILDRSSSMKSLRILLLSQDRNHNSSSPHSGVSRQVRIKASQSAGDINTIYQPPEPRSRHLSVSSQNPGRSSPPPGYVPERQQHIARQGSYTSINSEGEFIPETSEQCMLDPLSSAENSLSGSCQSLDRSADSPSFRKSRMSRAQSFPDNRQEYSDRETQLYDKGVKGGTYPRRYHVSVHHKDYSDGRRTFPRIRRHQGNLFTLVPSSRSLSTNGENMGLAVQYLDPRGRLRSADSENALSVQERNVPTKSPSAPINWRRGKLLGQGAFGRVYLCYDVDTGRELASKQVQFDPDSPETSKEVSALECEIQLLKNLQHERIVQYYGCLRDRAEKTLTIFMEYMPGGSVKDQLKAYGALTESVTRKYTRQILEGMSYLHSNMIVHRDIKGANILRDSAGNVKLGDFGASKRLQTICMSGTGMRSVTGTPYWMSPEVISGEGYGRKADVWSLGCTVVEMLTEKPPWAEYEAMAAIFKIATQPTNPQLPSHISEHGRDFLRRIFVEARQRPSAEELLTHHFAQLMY
# IMP-1 inh-1: blocks Pseudomonas aeruginosa IMP-1 metallo-beta-lactamase; purified IMP-1, nitrocefin hydrolysis, epi-absorbance fluorescence; inhibition, % at 5.6 µM; 290,000 compounds, 0.45% hits; AID 1556;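 active means inhibition above the mean plus 3 SD of all compounds in the same screening run, cut at about 4.5% in these data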;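 further: 0% = IMP-1 with DMSO and 100% = DMSO wells lacking enzyme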
#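 Test system: recombinant IMP-1 enzyme, purified / Medium: HEPES buffer pH 7.1 with ZnSO4 and Brij 35 / Doses: single dose, 5.6 µM / Times: 25 °C, 15 min preincubation, 25 min reaction / Detection: Epi-absorbance via hydrolysed-nitrocefin quenching of white-plate fluorescence, 480/530 nm, EDTA stop / Evaluation: percent inhibition from optical density relative to buffer-blank wells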
# MEKK2mut PB1 HTS: signal of MEK5 binding to mutant human MEKK2 PB1 domain. bead flow cytometry, Alexa488-MEK5 binding to MEKK2 mutant. percent response, % at 10 µM. 290,000 compounds, 0.35% hits; in the data active means percent response above about 24%, passing the limit was not always enough
# VIM-2 inhibitor: inhibitors of Pseudomonas aeruginosa VIM-2 metallo-beta-lactamase; purified VIM-2, nitrocefin hydrolysis, epi-absorbance fluorescence; inhibition, % at 5.6 µM; 290,000 compounds, 0.89% hits;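 active means inhibition above the mean of all tested compounds plus 3 SD, cutoff set per screening run, cut at about 7.5% in these data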;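 further: red hydrolysis product quenches plate fluorescence so inhibitors raise well fluorescence; 0% = enzyme with DMSO and 100% = DMSO without enzyme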
# MEKK2 WT-MEK5: raises or lowers MEK5 binding to wildtype human MEKK2 PB1 domain. Q9Y2U5. bead flow cytometry, Alexa488-MEK5 binding to MEKK2 WT; actives lie on both sides. binding response (% of control), % at 10 µM. 290,000 compounds, 1.1% hits. AID 1531; in the data active means binding response below about 67% or above about 130%
# IMP-1 inh-2: IMP-1 inhibition, counter-screen for VIM-2 inhibitors; 1,300 tested, under 10 active; shares compounds with VIM-2 inhibitor; purified IMP-1, nitrocefin hydrolysis, epi-absorbance fluorescence; inhibition, % at 5.6 µM; call rule not given here;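 further: 0% = enzyme with vehicle and 100% = vehicle without enzyme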
# VIM-2 FRET ctr: counter-screen for VIM-2 inhibitors: epi-absorbance artifacts via FRET | shares compounds with VIM-2 inhibitor | purified VIM-2, CCF2 FRET substrate hydrolysis | inhibition, % at 5.6 µM | 1,300 compounds, 23% hits;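 active means inhibition above the mean of all tested compounds plus 3 SD, cut at about 19% in these data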;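 further: 0% = VIM-2 plus DMSO and 100% = no enzyme wells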
# TEM-1 counter: TEM-1 inhibition, counter-screen for VIM-2 inhibitors. shares compounds with VIM-2 inhibitor. Purified TEM-1, nitrocefin hydrolysis, epi-absorbance fluorescence. inhibition, % at 5.6 µM. 1,300 compounds, 3% hits. AID 1866;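 active means inhibition above that campaign's mean inhibition plus 3 SD, cut at about 0.46% in these data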;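 further: 0% = TEM-1 with DMSO and 100% = TEM-1 with 100 µM potassium clavulanate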
# VIM-2 confirm 2: confirmation of P. aeruginosa VIM-2 metallo-beta-lactamase inhibitors; 1,300 compounds, 96% hits; inhibition, % at 5.6 µM; shares compounds with VIM-2 inhibitor; purified VIM-2, nitrocefin hydrolysis, epi-absorbance;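 active means inhibition of the VIM-2 beta-lactamase enzyme above about 11% from the earlier first-round screen, limit read from the data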;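 further: 0% = VIM-2 with DMSO and 100% = buffer wells without enzyme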
# The depositor's hits bear a star; / = not tested or not shown. Sampled rows, rich in hits. Any-hit rate of the full collection: about 3.4%.
SMILES,MEKK3 PB1 HTS,IMP-1 inh-1,MEKK2mut PB1 HTS,VIM-2 inhibitor,MEKK2 WT-MEK5,IMP-1 inh-2,VIM-2 FRET ctr,TEM-1 counter,VIM-2 confirm 2
Cc1ccc(CC2C(=O)N(c3ccc(C)cc3)C(=O)C2C)cc1 (stereo not drawn),103,-3,3,-4,105,/,/,/,/
CCOC(=O)c1c(C)n(-c2ccc(OC)cc2)c2ccc(O)c(CN(C)C)c12,100,-3,15,-1,117,/,/,/,/
COc1ccc2c(c1)C(C1=C(O)CC(C)(C)CC1=O)C1=C(CC(C)(C)CC1=O)O2 (stereo not drawn),101,-5,3,-4,100,/,/,/,/
CC(=O)Cn1cnc2c(sc3nc(C)cc(C)c32)c1=O,103,-3,6,14*,100,-3,-2,-5,17*
O=C1C(=Cc2ccco2)C(=O)c2ccccc21,92,-1,-2,31*,91,-3,-4,-10,4
COc1ccc(-c2csc3ncnc(NCCO)c23)cc1,104,-4,4,2,108,/,/,/,/
Cc1ccc(N2CC(C(=O)OCC(=O)C(C)(C)C)CC2=O)cc1 (stereo not drawn),97,-1,-4,-1,96,/,/,/,/
NC(=O)C1CCN(CCC(=O)Nc2ccc(F)c(F)c2)CC1,97,0,1,0,105,/,/,/,/
C=C(C)Cn1c(-c2cccs2)n[nH]c1=S,103,-1,-6,48*,103,-4,71*,-9,53*
CCn1c(CCNC(=O)c2ccc(OC)c(OC)c2)nc2ccccc21,108,-2,1,-4,102,/,/,/,/
COc1ccc(NC(=O)CN(c2ccccc2)S(=O)(=O)N(C)C)cc1OC,100,-5,0,-2,101,/,/,/,/
COc1cccc(C2SCC(=O)N2c2ccc(C)cc2)c1OC (stereo not drawn),100,-1,-1,-4,99,/,/,/,/
O=c1c2cccc3c2c(nn1CN1CCOCC1)-c1ccccc1-3,106,-2,-6,26*,98,-5,-1,-10,33*
CCc1nc2cc(C)nn2c2nc3ccccc3n12,93,0,-3,16*,96,-3,4,-5,26*
O=C(c1ccccc1)c1ccc(N2CCNCC2)cc1,93,-3,0,18*,101,-3,-4,-4,46*
CC(=O)NNC(=S)Nc1cc(S(=O)(=O)N(C)C)ccc1C,89,-2,-3,1,88,/,/,/,/
CSc1nc(SCC(=O)NCc2ccco2)c2c3c(sc2n1)COC(C)(C)C3,107,-2,10,-1,104,/,/,/,/
Cc1nnc2c(N3CCN(CCO)CC3)nc3ccccc3n12,95,-3,0,13*,100,-5,-1,-4,14*
Cc1cc(NC(=O)CSc2nccn2-c2cccc(C)c2C)no1,99,-2,2,-3,98,/,/,/,/
Nc1nc(NCCCN2CCOCC2)nc(Nc2cccc(Cl)c2)c1[N+](=O)[O-],75,0,-8,29*,107,-3,0,-7,49*
CCCN1CCN(C(=O)Cn2nc(C)n3c(cc4sccc43)c2=O)CC1,103,-2,5,18*,103,-3,1,-6,23*
Cc1cccc2cc(CN(Cc3ccccc3)C(=S)NCCCN(C)C)c(=O)[nH]c12,110,-3,-3,2,117,/,/,/,/
COC(=O)c1ccc(-c2ccc(C(=O)N3CCCN(C)CC3)cc2)cc1,103,-4,2,13*,102,-4,30*,-6,21*
Cc1sc2c(=O)n3c(nc2c1C(=O)NCCCN1CCOCC1)CCCCC3,99,-3,-2,18*,102,-2,0,-6,36*

# Screens deposited in PubChem by several laboratories.
